Results published in ChEMBL document CHEMBL1148824, “Quinazolinone derivatives as orally available ghrelin receptor antagonists for the treatment of diabetes and obesity” (J Med Chem, 2007).
≈ marks a conversion by molar mass, not a printed value.

Columns and labels:
[1] = test system: Brain; experiment: Drug level in po dosed DIO C57BL/6 mouse brain after 5 hrs relative to plasma concentration; type: ADME, organism-based
[2] = target: Ghrelin receptor (Ovis aries, UniProt Q8MHZ5); experiment: Displacement of [125I]ghrelin from ovine recombinant GHSR1a expressed in HEK293F cells after 6 hrs by scintillation proximity assay; type: cell-based
[3] = test system: Mus musculus; experiment: Increase in food intake in DIO C57BL/6 mouse at 30 mg/kg, after 5 hrs relative to control; type: functional
[4] = test system: Rattus norvegicus; experiment: Decrease in blood glucose level in DIO Wistar rat using at 10 mg/kg after 5 hrs by IPGTT test relative to control; type: functional; parameters: scale not given: the % may be the effect or the level left
[5] = target: T1, 5-hydroxytryptamine receptor 2C (Homo sapiens, UniProt P28335); experiment: Displacement of […] from 5HT2c receptor
T1 sequence (P28335 whole entry): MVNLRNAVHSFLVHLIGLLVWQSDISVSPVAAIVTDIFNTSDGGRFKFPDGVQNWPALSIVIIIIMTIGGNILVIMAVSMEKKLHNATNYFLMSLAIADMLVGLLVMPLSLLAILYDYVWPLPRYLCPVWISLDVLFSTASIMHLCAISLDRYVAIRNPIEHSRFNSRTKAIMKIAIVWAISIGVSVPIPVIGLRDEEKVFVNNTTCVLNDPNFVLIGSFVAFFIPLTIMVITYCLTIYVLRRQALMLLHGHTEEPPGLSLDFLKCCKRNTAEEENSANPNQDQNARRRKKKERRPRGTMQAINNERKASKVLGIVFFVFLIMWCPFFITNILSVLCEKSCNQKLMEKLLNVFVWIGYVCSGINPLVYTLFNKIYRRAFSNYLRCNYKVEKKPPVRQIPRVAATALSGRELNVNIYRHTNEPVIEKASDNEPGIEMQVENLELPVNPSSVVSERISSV

[6] = Aqueous solubility at pH 7.2; type: physicochemical
[7] = Cmax in po dosed DIO C57BL/6 mouse after 5 hrs; type: ADME, organism-based; parameters: route oral; details: in vivo
[8] = Cmax in Wistar rat at 3 mg/kg, po; type: ADME, organism-based; parameters: dose 3 mg/kg, route oral; details: in vivo
Outline: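 Wistar rat pharmacokinetic screen; single oral dose of 3 mg/kg in PEG400/methanesulfonic acid (80:20) vehicle; plasma exposure measured.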

[9] = target: Cytochrome P450 2D6 (Homo sapiens, UniProt P10635); experiment: Inhibition of CYP2D6; type: ADME
[10] = target: T2, Growth hormone secretagogue receptor type 1 (Homo sapiens, UniProt Q92847); experiment: Agonist activity at human recombinant GHSR1a expressed in HEK293F cells assessed as stimulation of [35S]GTP-gamma-S binding relative to ghrelin; type: functional, cell-based
Outline: (§1)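 Functional read-out as GTPγS binding to membranes from HEK293F cells overexpressing recombinant GHS-R1a; values are the mean of at least two replicates.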

[11] = target: T2, Growth hormone secretagogue receptor type 1; experiment: Antagonist activity at human recombinant GHSR1a expressed in HEK293F cells by [35S]GTP-gamma-S binding assay; type: functional, cell-based; outline: as §1

T2 sequence (Q92847 whole entry): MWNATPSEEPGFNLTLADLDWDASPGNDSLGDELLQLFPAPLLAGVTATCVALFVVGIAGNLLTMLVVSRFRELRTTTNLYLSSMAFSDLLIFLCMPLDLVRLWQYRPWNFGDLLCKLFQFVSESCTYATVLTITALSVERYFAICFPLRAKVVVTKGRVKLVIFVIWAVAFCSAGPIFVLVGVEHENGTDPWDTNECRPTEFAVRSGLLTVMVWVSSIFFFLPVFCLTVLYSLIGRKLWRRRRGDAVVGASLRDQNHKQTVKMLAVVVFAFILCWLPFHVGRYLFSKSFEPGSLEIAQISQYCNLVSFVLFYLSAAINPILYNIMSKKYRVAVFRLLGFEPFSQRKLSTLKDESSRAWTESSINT
Sequence of Ghrelin receptor (Q8MHZ5 whole entry): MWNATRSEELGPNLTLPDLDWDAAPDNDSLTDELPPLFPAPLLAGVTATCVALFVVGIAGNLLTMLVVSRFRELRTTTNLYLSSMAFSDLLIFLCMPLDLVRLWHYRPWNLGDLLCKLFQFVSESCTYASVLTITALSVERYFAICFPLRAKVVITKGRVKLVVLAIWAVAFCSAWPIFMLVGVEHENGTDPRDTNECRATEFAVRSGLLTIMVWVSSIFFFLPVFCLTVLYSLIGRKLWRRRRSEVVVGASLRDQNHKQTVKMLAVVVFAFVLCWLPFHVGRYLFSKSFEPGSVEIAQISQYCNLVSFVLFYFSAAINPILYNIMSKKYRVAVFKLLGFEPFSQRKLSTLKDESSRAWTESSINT
Sequence of Cytochrome P450 2D6 (P10635 whole entry): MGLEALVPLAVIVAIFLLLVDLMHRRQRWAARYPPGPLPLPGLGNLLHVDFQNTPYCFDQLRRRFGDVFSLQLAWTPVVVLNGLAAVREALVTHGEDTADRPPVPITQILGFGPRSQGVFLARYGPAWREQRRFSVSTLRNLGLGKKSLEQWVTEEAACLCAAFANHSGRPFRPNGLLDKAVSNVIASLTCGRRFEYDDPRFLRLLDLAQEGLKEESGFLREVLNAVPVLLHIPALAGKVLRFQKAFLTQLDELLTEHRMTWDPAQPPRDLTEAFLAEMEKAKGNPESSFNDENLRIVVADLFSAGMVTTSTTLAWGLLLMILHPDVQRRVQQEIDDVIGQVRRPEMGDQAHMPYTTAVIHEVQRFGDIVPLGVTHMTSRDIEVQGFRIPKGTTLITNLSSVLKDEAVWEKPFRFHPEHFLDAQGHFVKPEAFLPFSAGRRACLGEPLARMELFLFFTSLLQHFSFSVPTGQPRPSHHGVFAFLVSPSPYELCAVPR

Row | Compound | Ki [2] [nM] | Cmax [8] [nM] | E/Emax [10] [%] | Kb [11] [nM] | also measured
1 | CCN1CCC[C@@H](Cn2c(C(C)C)nc3ccc(-c4ccc(F)cc4)cc3c2=O)C1 | 5700 | – | – | – | –
2 | Cc1ccccc1-c1nc2ccc(-c3ccc(Cl)cc3)cc2c(=O)n1CC1CCCN(CCC(F)(F)F)C1 (stereo not drawn) | 250 | – | – | – | –
3 | CCN1CCC[C@@H](Cn2c(-c3ccc(C(F)(F)F)cc3)nc3ccc(-c4ccc(Cl)cc4)cc3c2=O)C1 | 240 | – | – | – | –
4 | CC(C)N1CCCC(Cn2c(-c3ccc(OCCO)cc3F)nc3ccc(Oc4ccc(F)cc4)cc3c2=O)C1 (racemic) | – | – | – | – | Drug uptake [1]: < 0.001%; Activity [3]: 4%; Cmax [7]: 5.7 µM
5 | Cc1ccccc1-c1nc2ccc(Oc3ccc(F)cc3)cc2c(=O)n1C[C@H]1CCCN(C(C)C)C1 (stereo in doubt; 36) [listing 2 of 2 here] | – | – | 22 | 0.19 | –
6 | CCN1CCCC(CCn2c(-c3ccccc3OC)nc3ccc(-c4ccc(Cl)cc4)cc3c2=O)C1 (stereo not drawn) | > 10000 | – | – | – | –
7 | Cc1ccccc1-c1nc2ccccc2c(=O)n1CC1CCCN(C(C)C)C1 (stereo not drawn) | 1200 | – | – | – | –
8 | CC(C)N1CCC[C@H](Cn2cnc3ccc(-c4ccc(Cl)cc4)cc3c2=O)C1 | 440 | 200 | – | – | Ki [5]: > 1000 nM; IC50 [9]: 0.2 µM
9 | CCN1CCCC(Cn2c(-c3ccccc3OC)nc3cc(-c4ccc(Cl)cc4)ccc3c2=O)C1 (stereo not drawn) | > 10000 | – | – | – | –
10 | CCN1CCC[C@@H](Cn2c(-c3ccccc3C)nc3ccc(OC(F)(F)F)cc3c2=O)C1 | 95 | – | – | – | –
11 | CC(C)c1nc2ccc(-c3ccccc3Cl)cc2c(=O)n1C[C@H]1CCCN(C(C)C)C1 | 127 | – | – | – | –
12 | Cc1ccccc1-c1nc2ccc(-c3ccc(Cl)cc3)cc2c(=O)n1CC1CCCN(C(C)C)C1 (stereo not drawn) | – | 150 | – | – | –
13 | CCN1CCCC(Cn2c(-c3ccccc3C)nc3ccc(-c4ccc(Cl)cc4)cc3c2=O)C1 (stereo not drawn) [listing 2 of 2 here] | – | – | 12 | 3.2 | –
14 | CCN1CCCC(Cn2c(-c3ccccc3OC)nc3ccc(OC)cc3c2=O)C1 (stereo not drawn) | 910 | – | – | – | –
15 | Cc1nc2ccc(-c3ccc(Cl)cc3)cc2c(=O)n1C[C@H]1CCCN(C(C)C)C1 | 110 | – | 0 | – | Ki [5]: > 1000 nM; solubility [6]: 125 µM (≈ 51.2 µg/mL); IC50 [9]: 9.6 µM
16 | CC(C)c1nc2ccc(-c3ccccc3Cl)cc2c(=O)n1C[C@@H]1CCCN(C(C)C)C1 | 1800 | – | – | – | –
17 | Cc1ccccc1-c1nc2ccc(-c3ccc(Cl)cc3)cc2c(=O)n1CC1CN(C(C)C)CCO1 (stereo not drawn) | 190 | – | – | – | –
18 | Cc1ccccc1-c1nc2ccc(-c3ccc(Cl)cc3)cc2c(=O)n1CC1CCCN(CC(F)(F)F)C1 (stereo not drawn) | 2000 | 170 | – | – | –

More lines, main results first:

Row | Ki [2] [nM] | Cmax [8] [nM] | E/Emax [10] [%] | Kb [11] [nM] | Compound | also measured
19 | 0.86 | 90 | – | – | Cc1ccccc1-c1nc2ccc(Oc3ccc(F)cc3)cc2c(=O)n1C[C@H]1CCCN(C(C)C)C1 (stereo in doubt; 36) [listing 1 of 2 here] | Drug uptake [1]: 1%; Activity [3]: -7%; Activity [4]: -19%; Ki [5]: > 1000 nM; solubility [6]: 250 µM (≈ 121 µg/mL); Cmax [7]: 3.1 µM; IC50 [9]: 0.09 µM
20 | 0.47 | 310 | 23 | 0.97 | Cc1ccccc1-c1nc2ccc(Oc3ccc(F)cc3)cc2c(=O)n1CC1CCCN(C(C)C)C1 (stereo not drawn) | –
21 | 18 | – | 2 | 45 | CC(C)N1CCC[C@H](Cn2cnc3ccc(Oc4ccc(F)cc4)cc3c2=O)C1 | Ki [5]: > 1000 nM; solubility [6]: 450 µM (≈ 178 µg/mL); IC50 [9]: 21 µM
22 | 16 | – | – | – | CCN1CCC[C@H](Cn2c(-c3ccc(C(F)(F)F)cc3)nc3ccc(-c4ccc(Cl)cc4)cc3c2=O)C1 | –
23 | 45 | 290 | 0 | 77 | CC(C)c1nc2ccc(-c3ccc(Cl)cc3)cc2c(=O)n1C[C@H]1CCCN(C(C)C)C1 | Ki [5]: > 1000 nM; solubility [6]: 60 µM (≈ 26.3 µg/mL); IC50 [9]: 6.3 µM
24 | 16 | 100 | -9 | 14 | Cc1ccccc1-c1nc2ccc(-c3ccc(Cl)cc3)cc2c(=O)n1CC1CCCN(CCF)C1 (stereo not drawn) | –
25 | 24 | 240 | 4 | 45 | CCN1CCCC(Cn2c(-c3ccccc3C)nc3ccc(OC(F)(F)F)cc3c2=O)C1 (stereo not drawn) | –
26 | 4 | 210 | -5 | 7.6 | CC(C)c1nc2ccc(Oc3ccc(F)cc3)cc2c(=O)n1C[C@H]1CCCN(C(C)C)C1 | Ki [5]: > 1000 nM; solubility [6]: 100 µM (≈ 43.8 µg/mL); IC50 [9]: 7.2 µM
27 | 16 | – | – | – | CCN1CCC[C@H](Cn2c(-c3ccccc3C)nc3ccc(OC(F)(F)F)cc3c2=O)C1 | –
28 | 7 | 20 | 12 | 13 | Cc1ccccc1-c1nc2ccc(-c3ccc(Cl)cc3)cc2c(=O)n1CC1CCCNC1 (stereo not drawn) | –
29 | 4 | 140 | -20 | 6.4 | COCCN1CCCC(Cn2c(-c3ccccc3C)nc3ccc(-c4ccc(Cl)cc4)cc3c2=O)C1 (stereo not drawn) | –
30 | 1.8 | 120 | – | – | CCN1CCCC(Cn2c(-c3ccccc3C)nc3ccc(-c4ccc(Cl)cc4)cc3c2=O)C1 (stereo not drawn) [listing 1 of 2 here] | –
31 | 36 | – | – | – | CCCCN(C)c1ccc2nc(-c3ccccc3OC)n(CC3CCCNC3)c(=O)c2c1 (stereo not drawn) | –
32 | 0.9 | 40 | 92 | – | Cc1ccccc1-c1nc2ccc(Oc3ccc(F)cc3)cc2c(=O)n1CC1CCCNC1 (stereo not drawn) | EC50 [10]: 6.5 nM
33 | 40 | – | – | – | CCN1CCC[C@H](Cn2c(C(C)C)nc3ccc(-c4ccc(F)cc4)cc3c2=O)C1 | –
34 | 2.5 | 220 | -20 | 2.7 | Cc1ccccc1-c1nc2ccc(-c3ccc(Cl)cc3)cc2c(=O)n1CC1CCCN(C2CCC2)C1 (stereo not drawn) | –
35 | 47 | – | – | – | Cc1ccccc1-c1nc2ccc(Oc3ccc(F)cc3)cc2c(=O)n1C[C@@H]1CCCN(C(C)C)C1 | –
36 | 1.7 | 120 | 0 | 2.8 | CCN1CCC[C@H](Cn2c(-c3ccccc3C)nc3ccc(-c4ccc(Cl)cc4)cc3c2=O)C1 | Drug uptake [1]: 22%; Activity [3]: -17%; Activity [4]: -13%; Ki [5]: 120 nM; solubility [6]: 80 µM (≈ 37.8 µg/mL); Cmax [7]: 2.2 µM; IC50 [9]: 6.1 µM
37 | 26 | 30 | -18 | 36 | CCN1CCC=C(Cn2c(-c3ccccc3C)nc3ccc(-c4ccc(Cl)cc4)cc3c2=O)C1 | –
38 | 0.9 | – | – | – | Cc1ccccc1-c1nc2ccc(Oc3ccc(F)cc3)cc2c(=O)n1C[C@H]1CCCN(C(C)C)C1 (stereo in doubt; (S)-35) | –
39 | 71 | – | 10 | 250 | CCN1CCC[C@@H](Cn2c(-c3ccccc3C)nc3ccc(-c4ccc(Cl)cc4)cc3c2=O)C1 | –
